The source of these data is ChEMBL document CHEMBL3621194, “Synthesis of Triazole-Linked Analogues of c-di-GMP and Their Interactions with Diguanylate Cyclase” (J Med Chem, 2015).

One may read the IC50 as the concentration that inhibits the measured activity by half.

For one assay, the system named is Caulobacter vibrioides. The assay is described as follows: Inhibition of Caulobacter crescentus PleD assessed as residual enzyme activity at 100 uM using 100 uM GTP substrate. Summed up: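 PleD residual DGC activity at 100 µM compound with 100 µM GTP substrate, measured by circular dichroism, or by reverse-phase HPLC of nucleotide content when compound CD spectra interfered.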

Assay [1] relates to Pseudomonas aeruginosa. Put plainly: Inhibition of Pseudomonas aeruginosa RocR assessed as residual enzyme activity at 100 uM using 30 uM c-di-GMP substrate. Summed up:
(§1)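 RocR PDE activity measured with 30 µM c-di-GMP substrate, with or without inhibitors. For IC50, initial velocity used and residual activity fitted to log-dose vs response curve; points are mean and SD of three independent experiments. Single-point screens used 100 µM compound.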

Assay [2] is described as follows: Inhibition of Caulobacter crescentus PleD using 100 uM GTP substrate. Also on record: species or system Caulobacter vibrioides. Summed up:
(§2)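 DGC activity of PleD measured by circular dichroism with 100 µM GTP substrate; where compound CD spectra interfered, nucleotide content analysed by reverse-phase HPLC. Initial velocity used for IC50; residual activity versus inhibitor concentration fitted to log-dose vs response curve, mean and SD of three independent experiments.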

Assay [3] has as its system Pseudomonas aeruginosa. Put plainly: Inhibition of biofilm formation of Pseudomonas aeruginosa PAO1 at 7.81 to 500 uM incubated for 16 hrs by crystal violet staining method. Type of assay: functional, organism-based. Summed up: (§3)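 P. aeruginosa PAO1 or E. coli MG1655 grown 14 h at 37°C in M9 with 0.4% glucose (E. coli medium also with 2.5% LB). Cultures diluted in fresh medium, compound in DMSO or DMSO alone added, then incubated 16 h at 30°C. Planktonic A600 read; wells washed with PBS, air-dried, stained with 1% crystal violet, solubilised in ethanol, A595 read.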

A further assay has as its system Escherichia coli. Put plainly: Inhibition of biofilm formation of Escherichia coli MG1655 7.81 to 500 uM incubated for 16 hrs by crystal violet staining method. Type of assay: functional, organism-based. Summed up:
as §3

Assay [4] relates to Pseudomonas aeruginosa. Put plainly: Effect on cdrA expression in Pseudomonas aeruginosa PAO1 at 200 uM by real time RT-PCR method. Type of assay: functional, organism-based. Summed up: (§4)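 P. aeruginosa PAO1 grown at 37°C in M9 minimal medium with 0.4% glucose, plus DMSO or 200 µM compound in DMSO, to A600 2.0. Total RNA extracted, DNase-treated, reverse transcribed; qPCR with 5 ng cDNA per reaction and 300 nM primers, fluorescence read in the 60°C step. Normalized to 16S rRNA; relative fold change by 2∆∆Ct method.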
For orientation: Real-time PCR tracks product formation cycle by cycle.

Assay [5] deals with Pseudomonas aeruginosa. The assay is described as follows: Effect on pctC expression in Pseudomonas aeruginosa PAO1 at 200 uM by real time RT-PCR method. Type of assay: functional, organism-based. Summed up: as §4
Assay [6] can be described thus: Inhibition of Caulobacter crescentus PleD. Also on record: species or system Caulobacter vibrioides. Summed up:
as §2

Assay [7] in a line: Inhibition of Pseudomonas aeruginosa RocR assessed as residual enzyme activity using 30 uM c-di-GMP substrate. Summed up:
as §1

In assay [8] the test system is Pseudomonas aeruginosa. Put plainly: Inhibition of Pseudomonas aeruginosa WspR assessed as residual enzyme activity at 100 uM. Summed up: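 WspR DGC activity measured by circular dichroism under the same conditions as for PleD, with 100 µM compound; read-out as residual activity.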
Assay [9] concerns Pseudomonas aeruginosa. The assay is described as follows: Inhibition of Pseudomonas aeruginosa YfiN containing HAMP-GGDEF domain assessed as residual enzyme activity up to 250 uM.

The source made the active and inactive calls. The rule behind the calls is not given here.

With `Nc1nc2c(ncn2CCCCn2cc(Cn3cnc4c(=O)[nH]c(N)nc43)nn2)c(=O)[nH]1`, the Activity in the assay on Caulobacter vibrioides was determined as 87%; in the assay on Pseudomonas aeruginosa [1], 92%.

As for `Nc1ncnc2c1ncn2[C@@H]1O[C@H](COCc2cn(C[C@H]3O[C@@H](n4cnc5c(N)ncnc54)[C@H](O)[C@@H]3O)nn2)[C@@H](O)[C@H]1O`, the Activity with Caulobacter vibrioides stood at 105%; in the assay on Pseudomonas aeruginosa [1], 113%.

As to `Nc1nc(NCc2ccccc2)c2ncn(CCCn3cc(Cn4cnc5c(NCc6ccccc6)nc(N)nc54)nn3)c2n1`, the figures for the Activity in the assay with Caulobacter vibrioides and with Pseudomonas aeruginosa [1] were 109% and 75%, respectively.

With `Nc1nc(Cl)c2ncn(CCCn3cc(Cn4cnc5c(Cl)nc(N)nc54)nn3)c2n1`, the Activity with Caulobacter vibrioides stood at 32%; with Pseudomonas aeruginosa [1], 96%. In assay [2], the IC50 was 25.5 µM. In addition, the inhibition result with Pseudomonas aeruginosa [3] and in the assay on Escherichia coli was “inactive” in each case. Besides, the outcome in the assay with Pseudomonas aeruginosa [4] and in the assay with Pseudomonas aeruginosa [5] was inactive.

Turning to `Nc1nc2c(ncn2CCn2cc(Cn3cnc4c(=O)[nH]c(N)nc43)nn2)c(=O)[nH]1`, the Activity was determined as 104% with Caulobacter vibrioides and 77% in the assay on Pseudomonas aeruginosa [1].

`CNc1nc(N)nc2c1ncn2CCCn1cc(Cn2cnc3c(NC)nc(N)nc32)nn1`: the Activity in the assay on Caulobacter vibrioides worked out at 96%; in the assay on Pseudomonas aeruginosa [1], 70%.

With `Nc1nc2c(ncn2CCCn2cc(COC[C@H]3O[C@@H](n4cnc5c(=O)[nH]c(N)nc54)[C@H](O)[C@@H]3O)nn2)c(=O)[nH]1`, the Activity came out at 82% in the assay with Caulobacter vibrioides and 163% with Pseudomonas aeruginosa [1].

Consider `Nc1ncnc2c1ncn2CCCn1cc(Cn2cnc3c(N)ncnc32)nn1`, for which the Activity stood at 106% with Caulobacter vibrioides and 64% in the assay on Pseudomonas aeruginosa [1].

Turning to `Nc1nc(Cl)c2ncn(CCn3cc(Cn4cnc5c(Cl)nc(N)nc54)nn3)c2n1`, the Activity in the assay with Caulobacter vibrioides turned out to be 92%; in the assay with Pseudomonas aeruginosa [1], 86%.

Molecule `Nc1nc2c(ncn2[C@@H]2O[C@@H]3COP(=O)(O)O[C@H]4[C@@H](O)[C@H](n5cnc6c(=O)[nH]c(N)nc65)O[C@@H]4COP(=O)(O)O[C@H]3[C@H]2O)c(=O)[nH]1` registered an IC50 in assay [6] of 5 µM.

As for `Nc1nc2c(ncn2[C@@H]2O[C@H](COCc3cn(C[C@H]4O[C@@H](n5cnc6c(=O)[nH]c(N)nc65)[C@H](O)[C@@H]4O)nn3)[C@@H](O)[C@H]2O)c(=O)[nH]1`, the Activity with Caulobacter vibrioides was found to be 63%; with Pseudomonas aeruginosa [1], 88%.

For `Clc1ncnc2c1ncn2CCCn1cc(Cn2cnc3c(Cl)ncnc32)nn1`, the Activity with Caulobacter vibrioides was found to be 97%; in the assay on Pseudomonas aeruginosa [1] it was 93%.

Take `Nc1nc2c(ncn2CCCn2cc(Cn3cnc4c(=O)[nH]c(N)nc43)nn2)c(=O)[nH]1`: the Activity amounted to 12.5% in the assay on Caulobacter vibrioides, 41% in the assay with Pseudomonas aeruginosa [1] and 20% with Pseudomonas aeruginosa [8]. The IC50 in assay [2] was determined as 17.5 µM; in assay [7], 66.3 µM. In addition, the inhibition result with Pseudomonas aeruginosa [9], with Pseudomonas aeruginosa [3] and with Escherichia coli was “inactive” each time. Also, the outcome in the assay with Pseudomonas aeruginosa [4] and with Pseudomonas aeruginosa [5] was inactive.

`Nc1nc2c(ncn2[C@@H]2O[C@H](Cn3cc(COC[C@H]4O[C@@H](n5cnc6c(N)ncnc65)[C@H](O)[C@@H]4O)nn3)[C@@H](O)[C@H]2O)c(=O)[nH]1`: the Activity was 97% in the assay with Caulobacter vibrioides and 79% with Pseudomonas aeruginosa [1].

Consider `Nc1nc2c(ncn2Cc2cn(C[C@H]3O[C@@H](n4cnc5c(=O)[nH]c(N)nc54)[C@H](O)[C@@H]3O)nn2)c(=O)[nH]1`, for which the Activity with Caulobacter vibrioides was 89%; in the assay on Pseudomonas aeruginosa [1], 77%.

For `Nc1nc(Cl)c2ncn(CCCCn3cc(Cn4cnc5c(Cl)nc(N)nc54)nn3)c2n1`, the Activity came to 98% in the assay with Caulobacter vibrioides and 128% in the assay with Pseudomonas aeruginosa [1].
